ChEMBL document CHEMBL2439987, “TRPV1 antagonist with high analgesic efficacy: 2-Thio pyridine C-region analogues of 2-(3-fluoro-4-methylsulfonylaminophenyl)propanamides” (Bioorg Med Chem, 2013)
pIC50, pKi: −log10 of the molar value. Activity calls are given as the source filed them. The calls are words filed in the database; no cut-off is given here.

How the values were obtained:
[1] = target: T1, Transient receptor potential cation channel subfamily V member 1 (Homo sapiens, UniProt Q8NER1); assay: Antagonist activity at human TRPV1 expressed in CHOK1 cells assessed as inhibition of pH-induced activity by FLIPR assay; assay type: cell-based, CHO-K1; conditions: for inhibition: CHO-K1
[2] = target: T1, Transient receptor potential cation channel subfamily V member 1; assay: Antagonist activity at human TRPV1 expressed in CHOK1 cells assessed as inhibition of capsaicin-induced activity by FLIPR assay; assay type: cell-based, CHO-K1; conditions: for pKi: read-out: Ki; for Ki: cho-k1
[3] = test system: Mus musculus; assay: Inhibition of capsaicin-induced hypothermia in NMRI mouse at 0.3 mg/kg, po administered 15 mins prior challenge measured at 30 mins post-challenge; assay type: functional, organism-based; parameters: dose 0.3 mg/kg
[4] = test system: Rattus norvegicus; assay: Analgesic activity in CCI-induced Sprague-Dawley rat neuropathic pain model assessed as reduction in paw withdrawal at 10 mg/kg, po measured 45 mins post compound administration relative to control; assay type: functional
In short: (§1)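 Chronic constriction injury (Bennett model) of neuropathic pain in rats, read out as cold allodynia. Compound given orally and compared with vehicle. Effect expressed as % maximal possible effect (MPE), with n = 10 per group, mean ± SEM, and p < 0.05 versus vehicle. ED50 taken from the dose–response.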

[5] = test system: Rattus norvegicus; assay: Analgesic activity in CCI-induced Sprague-Dawley rat neuropathic pain model assessed as reduction in paw withdrawal measured 45 mins after po administration; assay type: functional; in short: as §1
[6] = target: T1, Transient receptor potential cation channel subfamily V member 1; assay: Antagonist activity at human TRPV1 expressed in CHOK1 cells assessed as inhibition of 45 degC heat-induced activity after 5 mins by FLIPR assay; assay type: cell-based, CHO-K1
[7] = target: T1, Transient receptor potential cation channel subfamily V member 1; assay: Antagonist activity at human TRPV1 expressed in CHOK1 cells assessed as inhibition of N-arachidonoyl dopamine-induced activity after 5 mins by FLIPR assay

T1 sequence (Q8NER1 whole entry): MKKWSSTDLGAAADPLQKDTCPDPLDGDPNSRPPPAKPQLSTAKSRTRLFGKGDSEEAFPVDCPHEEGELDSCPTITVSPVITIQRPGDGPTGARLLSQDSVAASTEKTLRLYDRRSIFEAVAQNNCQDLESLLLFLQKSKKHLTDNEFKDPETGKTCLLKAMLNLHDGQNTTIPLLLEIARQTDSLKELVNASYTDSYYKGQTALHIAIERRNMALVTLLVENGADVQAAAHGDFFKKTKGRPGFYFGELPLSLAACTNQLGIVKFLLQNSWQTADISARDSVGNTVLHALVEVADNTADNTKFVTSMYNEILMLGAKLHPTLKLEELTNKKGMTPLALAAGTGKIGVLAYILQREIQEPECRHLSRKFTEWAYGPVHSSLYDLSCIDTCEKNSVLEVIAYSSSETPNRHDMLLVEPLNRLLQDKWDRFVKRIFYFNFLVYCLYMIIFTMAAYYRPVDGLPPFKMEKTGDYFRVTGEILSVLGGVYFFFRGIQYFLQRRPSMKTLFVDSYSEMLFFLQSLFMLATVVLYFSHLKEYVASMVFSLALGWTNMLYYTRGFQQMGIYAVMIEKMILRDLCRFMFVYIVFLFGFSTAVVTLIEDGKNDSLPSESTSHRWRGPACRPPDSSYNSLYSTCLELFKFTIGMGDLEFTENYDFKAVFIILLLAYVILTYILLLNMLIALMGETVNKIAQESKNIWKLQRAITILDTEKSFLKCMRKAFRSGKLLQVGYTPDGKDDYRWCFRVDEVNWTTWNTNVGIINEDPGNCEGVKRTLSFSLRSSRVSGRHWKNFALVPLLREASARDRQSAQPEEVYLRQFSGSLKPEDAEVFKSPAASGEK

Row | Compound | pIC50 [1] | pKi [2] | inhibition [1] | further results
1 | CC(C(=O)NCc1ccc(C(F)(F)F)nc1SCc1ccccc1Cl)c1ccc(NS(C)(=O)=O)c(F)c1 (centres undefined) | 6.21 | 8.31 |  | 
2 | CC(C(=O)NCc1ccc(C(F)(F)F)nc1SCc1ccco1)c1ccc(NS(C)(=O)=O)c(F)c1 (centres undefined) |  | 7.84 | inactive | 
3 | CC(C(=O)NCc1ccc(C(F)(F)F)nc1SCCOc1ccccc1)c1ccc(NS(C)(=O)=O)c(F)c1 (centres undefined) | 6.93 | 8.64 |  | 
4 | C[C@H](C(=O)NCc1ccc(C(F)(F)F)nc1SC1CCCCC1)c1ccc(NS(C)(=O)=O)c(F)c1 | < 6.00 | 9.40 |  | inhibition [3]: Active; %max [4]: 75%; Activity [5]: Dose-dependent effect; ED50 ([5]; 0.75 h): 0.19 mg/kg; pIC50 [6]: 7.65; pKi [7]: 10.30
5 | CC(C(=O)NCc1ccc(C(F)(F)F)nc1SCCCN(C)C)c1ccc(NS(C)(=O)=O)c(F)c1 (centres undefined) | 5.82 | 7.56 |  | 
6 | CC(C(=O)NCc1ccc(C(F)(F)F)nc1SC1CCCCC1)c1ccc(NS(C)(=O)=O)c(F)c1 (centres undefined) |  |  | inactive | 
7 | CC(C(=O)NCc1ccc(C(F)(F)F)nc1SCCc1ccccc1)c1ccc(NS(C)(=O)=O)c(F)c1 (centres undefined) | 6.95 | 8.72 |  | 
8 | CCC1CCC(Sc2nc(C(F)(F)F)ccc2CNC(=O)C(C)c2ccc(NS(C)(=O)=O)c(F)c2)CC1 (centres undefined) |  | 9.00 | inactive | 
9 | CC(C(=O)NCc1ccc(C(F)(F)F)nc1SCc1cccc(C(F)(F)F)c1)c1ccc(NS(C)(=O)=O)c(F)c1 (centres undefined) | 7.15 | 8.41 |  | 
10 | CC(C(=O)NCc1ccc(C(F)(F)F)nc1SCc1ccc(Cl)cc1)c1ccc(NS(C)(=O)=O)c(F)c1 (centres undefined) | 6.17 | 8.06 |  | 
11 | CC(C(=O)NCc1ccc(C(F)(F)F)nc1SCCCN1CCOCC1)c1ccc(NS(C)(=O)=O)c(F)c1 (centres undefined) |  |  | inactive | Ki [2]: Not Active
12 | CC(C(=O)NCc1ccc(C(F)(F)F)nc1SC1CCC(C(C)(C)C)CC1)c1ccc(NS(C)(=O)=O)c(F)c1 (centres undefined) | 7.05 | 8.59 |  | 
13 | CC(C(=O)NCc1ccc(C(F)(F)F)nc1SCCC(=O)O)c1ccc(NS(C)(=O)=O)c(F)c1 (centres undefined) |  |  | inactive | Ki [2]: Not Active
14 | CC(C(=O)NCc1ccc(C(F)(F)F)nc1SCCCO)c1ccc(NS(C)(=O)=O)c(F)c1 (centres undefined) |  |  |  | Ki [2]: Not Active
15 | CCCCCCSc1nc(C(F)(F)F)ccc1CNC(=O)C(C)c1ccc(NS(C)(=O)=O)c(F)c1 (centres undefined) | 6.14 | 8.25 |  | 

Further lines, with some results ahead:

Row | pIC50 [1] | pKi [2] | inhibition [1] | Compound | further results
16 | 5.96 | 7.32 |  | COC(=O)CCSc1nc(C(F)(F)F)ccc1CNC(=O)C(C)c1ccc(NS(C)(=O)=O)c(F)c1 (centres undefined) | 
17 | 6.74 | 9.30 |  | CC1CCC(Sc2nc(C(F)(F)F)ccc2CNC(=O)C(C)c2ccc(NS(C)(=O)=O)c(F)c2)CC1 (centres undefined) | 
18 | 7.02 | 8.60 |  | CCCCCSc1nc(C(F)(F)F)ccc1CNC(=O)C(C)c1ccc(NS(C)(=O)=O)c(F)c1 (centres undefined) | 
19 | 6.12 | 8.49 |  | Cc1ccc(CSc2nc(C(F)(F)F)ccc2CNC(=O)C(C)c2ccc(NS(C)(=O)=O)c(F)c2)cc1 (centres undefined) | 
20 |  | 7.36 | inactive | C[C@@H](C(=O)NCc1ccc(C(F)(F)F)nc1SC1CCCCC1)c1ccc(NS(C)(=O)=O)c(F)c1 | 
21 | 6.55 | 8.64 |  | COc1ccc(CSc2nc(C(F)(F)F)ccc2CNC(=O)C(C)c2ccc(NS(C)(=O)=O)c(F)c2)cc1 (centres undefined) | 
22 | 7.17 | 8.15 |  | CC(C(=O)NCc1ccc(C(F)(F)F)nc1SCCCBr)c1ccc(NS(C)(=O)=O)c(F)c1 (centres undefined) | 
23 |  | 8.92 | inactive | CC(C(=O)NCc1ccc(C(F)(F)F)nc1SC1CCCC1)c1ccc(NS(C)(=O)=O)c(F)c1 (centres undefined) | 
24 | 5.89 | 7.55 |  | C[C@H](C(=O)NCc1ccc(C(C)(C)C)cc1)c1ccc(NS(C)(=O)=O)c(F)c1 | 
25 | 6.66 | 8.54 |  | CC1CCN(CCCSc2nc(C(F)(F)F)ccc2CNC(=O)C(C)c2ccc(NS(C)(=O)=O)c(F)c2)CC1 (centres undefined) | 
26 |  | 7.82 | inactive | CC(C(=O)NCc1ccc(C(F)(F)F)nc1SCc1cccs1)c1ccc(NS(C)(=O)=O)c(F)c1 (centres undefined) | 
27 |  | 8.72 | inactive | CC(C(=O)NCc1ccc(C(F)(F)F)nc1SC1CCCCC1C)c1ccc(NS(C)(=O)=O)c(F)c1 (centres undefined) | 
28 | 6.60 | 8.64 |  | CC(C(=O)NCc1ccc(C(F)(F)F)nc1SCC1CCCCC1)c1ccc(NS(C)(=O)=O)c(F)c1 (centres undefined) | 
29 |  | 8.37 | inactive | CC(C(=O)NCc1ccc(C(F)(F)F)nc1SCC(F)(F)F)c1ccc(NS(C)(=O)=O)c(F)c1 (centres undefined) | 
30 | 6.60 | 8.52 |  | CC(C(=O)NCc1ccc(C(F)(F)F)nc1SCCCN1CCCCC1)c1ccc(NS(C)(=O)=O)c(F)c1 (centres undefined) | 
31 | 6.51 | 8.48 |  | CC(C(=O)NCc1ccc(C(F)(F)F)nc1SCCCN1CCCC1)c1ccc(NS(C)(=O)=O)c(F)c1 (centres undefined) | 
32 |  |  | inactive | CC(C(=O)NCc1ccc(C(F)(F)F)nc1[S+]([O-])C1CCCCC1)c1ccc(NS(C)(=O)=O)c(F)c1 (centres undefined) | Ki [2]: Not Active
33 |  |  | inactive | CC(C(=O)NCc1ccc(C(F)(F)F)nc1S(=O)(=O)C1CCCCC1)c1ccc(NS(C)(=O)=O)c(F)c1 (centres undefined) | Ki [2]: Not Active
34 | 7.09 | 9.15 |  | CC(C)CCSc1nc(C(F)(F)F)ccc1CNC(=O)C(C)c1ccc(NS(C)(=O)=O)c(F)c1 (centres undefined) | 
35 |  | 7.07 | inactive | CC(C(=O)NCc1ccc(C(F)(F)F)nc1SCCC(=O)N1CCCC1)c1ccc(NS(C)(=O)=O)c(F)c1 (centres undefined) | 
